This is a sample that favours compounds with a hit; in the whole collection about 1.6% have one here.
DAGLB inh – blocks human DAGLB lipase activity | Q8NCG7 | AID 504411 | inhibition, % at 5.17 µM | HEK293T DAGLB membrane lysate, EnzChek fluorogenic substrate | hit rate 0.059% among 340,000; in the data active means inhibition above about 34%;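 further: 0% = enzyme with vehicle and 100% = wells lacking enzyme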
TCR-CD3 inh – human TCR-CD3 binding inhibition; TAMRA-labeled TCR probe fluorescence, biochemical; inhibition, % at 9.4 µM; hit rate 0.37% among 360,000;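 further: recombinant mutant TCR 2C K166C tagged with TAMRA read by polarization; 0% = receptor in buffer alone and 100% = receptor with positive control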
SIAE primary – inhibitors of human sialic acid acetylesterase SIAE. inhibition, % at 9.66 µM. SIAE FP-Rh probe binding, fluorescence polarization. hit rate 0.69% among 370,000;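 active means inhibition above a cutoff: mean of compounds within the control limits plus 3 SD of those, cut at about 17% in these data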;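 further: 0% = plate median of compound wells and 100% = probe without SIAE protein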
HTRA1 inh – blocks human HTRA1 serine peptidase; recombinant HTRA1, FP-rhodamine activity-based probe, fluorescence polarization; inhibition, % at 5.96 µM; hit rate 0.5% among 340,000; AID 504803; in the data active means inhibition above about 36%;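 further: 0% = enzyme with DMSO and 100% = wells lacking enzyme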
ABHD4 inh – inhibits mouse alpha/beta hydrolase domain 4. Q8VD66. purified mABHD4, FP-Rh probe fluorescence polarization. hit rate 0.54% among 370,000. inhibition, % at 8.92 µM;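 active means inhibition exceeding the mean over every tested compound plus 3 SD, cut at about 30% in these data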;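 further: 0% = plate median of compound wells and 100% = S159A mutant with DMSO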
Target sequence (Q8VD66 whole entry, looked up, the tested form may be a part): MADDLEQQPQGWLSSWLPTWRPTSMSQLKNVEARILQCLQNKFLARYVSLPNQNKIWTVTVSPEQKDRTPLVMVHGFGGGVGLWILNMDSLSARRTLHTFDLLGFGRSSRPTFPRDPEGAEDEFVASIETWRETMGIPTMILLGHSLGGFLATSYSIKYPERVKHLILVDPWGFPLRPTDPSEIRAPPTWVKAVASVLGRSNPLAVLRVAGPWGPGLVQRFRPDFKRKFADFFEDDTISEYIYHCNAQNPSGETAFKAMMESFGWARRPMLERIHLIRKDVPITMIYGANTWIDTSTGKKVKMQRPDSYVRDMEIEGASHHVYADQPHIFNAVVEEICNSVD
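assay system = mABHD4 protein | compound dosing = single nominal dose of 8.92 µM, 0.89% DMSO final | read-out basis = percent inhibition of probe binding, normalized to plate controls | schedule = Enzyme–compound pre-incubation 45 min, then probe 60 min, both 25 °C | detection = fluorescence polarization, excitation 525 nm, emission 598 nm, BODIPY TMR filters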
HTRA1 inh conf – HTRA1 (human) inhibition, confirmation; shares compounds with HTRA1 inh; recombinant HTRA1, FP-rhodamine activity-based probe, fluorescence polarization; inhibition, % at 5.96 µM; hit rate 66% among 1,600; AID 540248;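 active means mean inhibition over three repeats above a set limit taken from the earlier primary screen, cut at about 37% in these data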;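 further: 0% = HTRA1 with DMSO and 100% = wells lacking HTRA1; inhibitors block probe binding so polarization drops and inhibition rises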
BSA TAMRA ctr – BSA probe counter-screen for TCR-CD3 inhibitors | shares compounds with TCR-CD3 inh | TAMRA-labeled BSA probe fluorescence counterscreen | inhibition, % at 9.4 µM | hit rate 10% among 1,200 | AID 652035; in the data active means inhibition above about 23%;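 further: 0% = buffer low control and 100% = reference high control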
TCR-CD3 inh conf – TCR-CD3 interaction inhibition, confirmation. shares compounds with TCR-CD3 inh. TAMRA-labeled TCR probe fluorescence binding assay. inhibition, % at 9.4 µM. hit rate 48% among 1,200. AID 652036
ABHD4 confirm – confirmation of mouse ABHD4 inhibitors | hit rate 55% among 1,800 | AID 720658 | purified mABHD4, FP-Rh probe fluorescence polarization | inhibition, % at 8.92 µM | shares compounds with ABHD4 inh;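 active means mean inhibition across replicates above the hit cutoff set in the primary screen, cut at about 30% in these data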;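 further: 0% = wild-type ABHD4 with DMSO and 100% = catalytically dead S159A mutant with DMSO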
SIAE inh conf – human SIAE inhibition, confirmation | shares compounds with SIAE primary | SIAE FP-Rh activity-based probe, fluorescence polarization | inhibition, % at 9.66 µM | hit rate 13% among 2,300;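 active means mean inhibition of the replicates above the hit cutoff set in the primary screen, cut at about 17% in these data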;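 further: 0% = SIAE with DMSO and probe and 100% = probe without SIAE; inhibitors lower polarization as more probe stays unbound to SIAE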
* hit, by the source's call; . = no result shown. Unless noted, no stated cut-off is given here; in the data, active means inhibition above about 19%; inactive means the rest.

SMILES | DAGLB inh | TCR-CD3 inh | SIAE primary | HTRA1 inh | ABHD4 inh | HTRA1 inh conf | ABHD4 confirm | SIAE inh conf | others
C=CC(=O)NC1CCCCN(C(C)C)C1=O (stereo not drawn) | . | . | -10 | . | 0 | . | . | .
CCOC(=O)[C@@]12CCC3=C1N(CCC3)C(=O)[C@H](CC(=O)NCc1cccs1)C2 | . | . | 2 | . | 4 | . | . | .
O=C(NCc1ccccn1)C1Nc2ccc(OC(F)(F)F)cc2C2C=CCC12 (stereo not drawn) | 4 | -7 | 17* | 43* | 48* | -1 | -4 | 1
COc1ccc(N2C(=O)c3cccc4c(N(C)CCO)ccc(c34)C2=O)cc1 | -7 | 5 | -8 | 2 | 5 | . | . | .
COc1ccc(/C=C2/CN(Cc3ccc(OC)cc3OC)C3=NC(c4ccc5ccccc5c4)CC(=O)N32)cc1 (stereo not drawn) | . | . | -6 | . | -15 | . | . | .
O=C1c2cccc3c(O)ccc(c23)C(=O)N1Cc1ccco1 | -166 | 41* | 20* | 44* | 49* | 38* | 45* | 21* | BSA TAMRA ctr=67*;TCR-CD3 inh conf=47*
Cc1nnc(C)c2c(C)n(-c3ccc(Cl)c(N)c3)c(C)c12 | 2 | 1 | 5 | 19 | 7 | . | . | .
CC(C)(C)OC(=O)N1CCC[C@@H]1C(=O)N1CCC[C@H]1C(=O)NCc1ccccc1 | . | 8 | 0 | . | 1 | . | . | .
O=c1c2ccccc2nc(COc2ccccc2)n1/N=C/c1cc([N+](=O)[O-])ccc1O | 7 | 23* | 20* | 36* | 3 | 47* | . | -10 | BSA TAMRA ctr=-4;TCR-CD3 inh conf=43*
Cc1cc(SCC(=O)N/N=C/c2ccc(O)c(O)c2)c(C)cc1Br | 15 | 2 | 21* | 77* | 14 | 76* | . | -19
COc1ccc(-n2c(SCC(=O)Nc3ccc4cn[nH]c4c3)nnc2-c2ccccc2)cc1 | . | . | 12 | . | -6 | . | . | .
CN(C)c1ccc2nc3ccc(=O)cc-3sc2c1 | -1 | 145* | 82* | 58* | 113* | 79* | 56* | 68* | BSA TAMRA ctr=123*;TCR-CD3 inh conf=103*
CC(=O)Oc1cc2c(C(C)=O)coc2c2ccccc12 | -1 | 7 | -2 | 6 | -1 | . | . | .
Nc1cccc2c(=O)c3ccccc3[nH]c12 | 9 | 18 | 30* | 55* | 60* | 18 | 41* | 5
Oc1ccc(N=Cc2ccc(OCc3ccccc3)cc2)cc1 | 3 | 32* | 45* | 63* | 68* | -9 | 16 | 4 | BSA TAMRA ctr=4;TCR-CD3 inh conf=0
Nc1[nH]n(-c2ccccc2)c(=O)c1N=Nc1ccc(F)cc1 | . | . | 11 | . | 27 | . | . | .
COC(=O)C1=C(C)N(Cc2cccc(C(F)(F)F)c2)C(=NCc2cc(OC)c(OC)c(OC)c2)NC1c1cccc(C(F)(F)F)c1 (stereo not drawn) | . | 3 | 3 | . | 7 | . | . | .
CN1CCN(c2ccc3c(c2)Oc2ccccc2CN(Cc2cn(Cc4cccc(C(F)(F)F)c4)nn2)S3(=O)=O)CC1 | . | . | 11 | . | -1 | . | . | .
Cc1cc2cc(CNC(=O)Nc3ccc(Cl)c(Cl)c3)ccc2n1C | 9 | 72* | 33* | 41* | 38* | 13 | -12 | -9 | BSA TAMRA ctr=3;TCR-CD3 inh conf=5
Cc1ccc(S(=O)(=O)NCc2ccc3c(c2)cc(C)n3C)cc1 | 6 | 42* | 28* | 40* | 60* | 11 | 1 | 3 | BSA TAMRA ctr=6;TCR-CD3 inh conf=6
CCNc1ccc(Br)cc(C(=O)/C=C/c2ccccc2Cl)c1=O | 13 | 0 | 22* | 64* | 37* | 25 | 43* | 10
COc1ccc(N)c2c1C(=O)c1ccccc1C2=O | 19 | 4 | 20* | 38* | 44* | 34 | 1 | 12
Nc1ccc(O)c2c1C(=O)c1ccccc1C2=O | 30 | 43* | 55* | 88* | 87* | 96* | 74* | 54* | BSA TAMRA ctr=24*;TCR-CD3 inh conf=27*
C/C(=N\NC(=O)c1cc(O)ccc1O)c1cccc(NC(=O)c2ccc(Cl)cc2)c1 | 0 | 46* | 26* | 44* | 57* | 17 | 42* | 10 | BSA TAMRA ctr=-17;TCR-CD3 inh conf=9
Oc1ccc2ccccc2c1/C=C/c1ccc2c(Br)cc(Br)c(O)c2n1 | 3 | -9 | 23* | 66* | 34* | 69* | 21 | 16
SMILES | DAGLB inh | TCR-CD3 inh | SIAE primary | HTRA1 inh | ABHD4 inh | HTRA1 inh conf | ABHD4 confirm | SIAE inh conf | others
O=C(O)CCCn1cc(NC(=O)c2cc(F)c(F)cc2Cl)cn1 | -1 | 1 | -2 | 1 | -1 | . | . | .
O=c1/c(=C/c2ccc(O)c([N+](=O)[O-])c2)sc2nc3ccccc3n12 | . | 2 | -18 | . | 5 | . | . | .
c1cc2c3c(cccc3c1)NC1(CCCCCC1)N2 | 9 | 4 | 19* | 39* | 17 | 51* | . | 2
O=C(c1ccccc1)N1CCC2CCN(S(=O)(=O)c3ccccc3)CC21 (stereo not drawn) | . | -2 | 3 | . | -9 | . | . | .
COc1ccc(Nc2nc(-c3cc4cccc(OC)c4oc3=O)cs2)cc1 | 0 | -4 | 6 | 15 | 15 | . | . | .
O=C(CC1Nc2cccc3cccc(c23)NC1=O)Nc1ccccc1 (stereo not drawn) | 9 | 4 | 23* | 72* | 32* | 2 | 42* | 4
COc1ccc(-n2c(COc3ccccc3)nnc2SCc2nc3ccccc3[nH]2)cc1 | . | . | -4 | . | -7 | . | . | .
C/C(=N\Nc1nc2ccccc2[nH]1)c1ccc2c(c1)OCO2 | -2 | 6 | 10 | 19 | 24 | . | . | .
c1cc2c3c(cccc3c1)NC1(CCC3(CC1)Nc1cccc4cccc(c14)N3)N2 | 7 | 0 | 38* | 56* | 17 | 55* | . | 3
Brc1ccc(-c2nn3c(-c4ccco4)nnc3s2)o1 | 0 | 19 | 1 | 7 | 7 | . | . | .
O=C(Nc1nnc(-c2ccc(Br)cc2)o1)c1ccco1 | 1 | . | . | 1 | . | . | . | .
CCOc1cc(/C=N/Nc2ccc(S(=O)(=O)Nc3ccccc3C(=O)O)cc2[N+](=O)[O-])cc(Cl)c1O | 33 | 2 | 32* | 75* | 73* | 68* | 86* | 16
CCN(CC)Cc1cc(Nc2c3ccccc3nc3c4ccccc4n(C)c23)cc(CN(CC)CC)c1O | 4 | 9 | 17* | 38* | 33* | 18 | . | 4
COc1cccc(NC(=O)Nc2nc3ncccn3c2-c2ccc(C)cc2)c1 | . | . | 6 | . | -1 | . | . | .
Oc1ccc(/C=N/Nc2ccc(Cl)nn2)c(O)c1O | 4 | 56* | 23* | 57* | 40* | 41* | 81* | -4 | BSA TAMRA ctr=-20;TCR-CD3 inh conf=55*

From PubChem BioAssay
